Experimental data: paper PMC11559620 (Science Advances, 2024)
Where a chain is given by its changes, count along the chain named. Names and notes keep the numbering of the source. Ends that are not written are not given here.

Legend:
yeast vacuoles = assay: Vacuolar pH of yeast by BCECF-AM; type: cell-based, Saccharomyces cerevisiae; settings: n = 8
CML18 [1] = assay: Yeast two-hybrid assay, interaction with CML18; type: cell-based, Arabidopsis; settings: for interaction with CML18 (Y2H): C-terminal cytosolic fragments, selective YNB media
How it was run: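 Strain AH109 was cotransformed with NHX C-terminal fragments in pGBKT7 (GAL4 BD) and CML17 or CML18 in pGADT7 (GAL4 AD), selected on YNB-Trp-Leu. Cultures were grown at 28°C to saturation (OD600 ~2), then 5-μl drops of 10-fold dilutions were spotted on YNB-Trp-Leu, -His-Trp-Leu and -Ade-Trp-Leu. Plates were incubated at 28°C for 3–4 days. p53/pSV40 served as positive control, empty vectors as negative.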

CML18 [2] = assay: Bimolecular fluorescence complementation, interaction with CML18; type: cell-based, Arabidopsis; settings: leaves of N. benthamiana
How it was run: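 Agrobacterium GV3101 carrying BiFC constructs was co-infiltrated with a p19-transformed strain into 5- to 6-week-old N. benthamiana leaves. Full-length NHX1 or NHX2 and CML18 were each fused to complementary halves of eYFP. Empty pSPYCE(M) served as negative control. The lower epidermis was imaged by confocal microscopy (515-nm laser, 60× objective) under constant imaging settings, using a YFP filter.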

CML18 [3] = biological target: T1, CML18 (Arabidopsis thaliana, UniProt Q9M8U1); assay: Isothermal titration calorimetry, CBD peptide; type: binding
T1 sequence (Q9M8U1 1-165): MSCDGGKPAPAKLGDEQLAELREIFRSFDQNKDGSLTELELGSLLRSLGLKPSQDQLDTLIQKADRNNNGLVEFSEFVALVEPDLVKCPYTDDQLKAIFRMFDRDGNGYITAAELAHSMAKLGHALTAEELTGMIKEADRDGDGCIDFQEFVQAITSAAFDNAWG
How it was run: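 ITC at 25°C: 200 μM CML18 was titrated into 20 μM CBD peptide in 2-μl injections at 150-s intervals, stirred at 750 rpm, in buffer C (pH 6.3) or D (pH 8.3), with 18 μM EGTA or 180 μM Ca2+. Heats from ligand-into-buffer controls were subtracted. Two titrations were run for each of two independent protein preparations.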

CML18 [4] = biological target: T1, CML18; assay: Far-UV circular dichroism of CML18:CML-BD complex; type: binding
How it was run: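 Far-UV CD (320–202 nm, 20°C, 1.0-mm quartz cuvette) of decalcified CML18, the synthetic CBD peptide, and a 1:1 protein:peptide mixture, each at pH 6.3 and 8.3. The spectrum expected for non-interacting samples was calculated as the sum of the two individual spectra and compared with the mixture.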

AXT3K strain = assay: Complementation assay, hygromycin B resistance of yeast AXT3K; type: cell-based, Saccharomyces cerevisiae; settings: YPD + HygB (50 μg/ml), 30°C
C terminus of NHX1 = assay: Yeast two-hybrid assay, dimerization with C terminus of NHX1; type: cell-based, Arabidopsis; settings: fig. S2; cytosolic C-terminal domains
[5] = Far-UV circular dichroism of CML18; type: physicochemical
How it was run: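 CML18 was decalcified by dialysis against 20 mM EGTA, then re-dialysed into EGTA-free buffer C (20 mM MES pH 6.3, 80 mM KCl, 5 mM NaCl, 2 mM DTT) or buffer D (same, with 20 mM tris pH 8.3). Far-UV CD spectra (320–202 nm) were recorded at 0.2 mg/ml, 20°C, 1.0-mm quartz cuvette, with 180 μM Ca2+ or 18 μM EGTA.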

Tryptophan = type: physicochemical
How it was run: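 Decalcified CML18 was dialysed into buffer C (20 mM MES pH 6.3) or D (20 mM tris pH 8.3), both with 80 mM KCl, 5 mM NaCl, 2 mM DTT. Samples of 10 μl at 25 μM were loaded into UV capillaries and heated from 35 to 95°C at […]. The initial Trp emission ratio (350/330 nm) was taken at the start. For Ca2+ titrations, 20 μM EGTA was kept constant.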

NHX1 = settings: ref [15]; cited from earlier work

## NHX1∆CBD: NHX1 with the CBD deleted (residues S486 to G516)
Yeast vacuoles
  vacuolar pH (pHvac): overly acidic
CML18 [1]
  interaction with CML18 (Y2H): tested negative
CML18 [2]
  interaction with CML18 (BiFC): lost the interaction with CML18

## DSIRGFLTRPTRTVHYYWRQFDDSFMRPVFGGR [CML-BD]
CML18 [3]; pH 6.3, presence of Ca2+
  complex formation with CML18: high-affinity complex is formed
CML18 [3]; pH 6.3, model fit, equal affinity
  CML-BD binding sites per CML18 monomer: two CML-BD binding sites with equal affinity per CML18 monomer
CML18 [4]; far-UV CD, 20°C, peptide alone
  helical content in solution: no helical content
CML18 [4]; far-UV CD, pH 6.3 versus 8.3
  binding of CML18 to CBD peptide, pH dependence: mostly favored at acidic pH
CML18 [4]; pH 6.3, 1:1 protein:peptide, far-UV CD, relative to CML18 alone
  α-helical content of the mixture with CML18: increased α-helical content
CML18 [4]; pH 8.3, absence of Ca2+
  interaction with CML18: no interaction is observed
CML18 [4]; pH 8.3, 1:1 protein:peptide, far-UV CD
  helicity of the mixture with CML18: only a small increase in helicity

B1: NHX2: vacuolar exchanger; C-terminal residues G434 to P546 in Y2H (protein, UniProt Q56XP4 434-546, looked up, fragment)
chain: GMLTKPLIRYLMPHQKATTSTTSMLSDDSTPKSIHIPLLDGEQLDSFELPGSHQDVPRPNSLRGFLMRPTRTVHYYWRQFDDAFMRPVFGGRGFVPFVPGSPTERSSHDLSKP
CML18 [1]
  interaction with CML18 (Y2H): strongly
CML18 [2]
  interaction with CML18 (BiFC): interacted with CML18
AXT3K strain
  HygB resistance / protein activity in AXT3K: suppressed the HygB sensitivity
C terminus of NHX1
  homodimerization / heterodimerization (Y2H): positive results

B2: CML18: calmodulin-like protein of Arabidopsis, At3g03000 (protein)
chain: T1 sequence (Q9M8U1 1-165)
modifications: left off: cYFP (C-terminal half of YFP), C-terminal, kept
[5]; 180 μM Ca2+ or 18 μM EGTA, pH 6.3 and 8.3
  CD spectrum change upon addition of Ca2+ or EGTA: no noticeable changes in the spectrum
[5]; pH 6.3 compared to pH 8.3, 0.2 mg/ml, 20°C
  CD peak at 222 nm: clear increase of the peak at 222 nm at pH 6.3 compared to pH 8.3
Tryptophan; pH 6.3 versus pH 8.3, 350/330 nm, 25 μM CML18
  W164 fluorescence red shift: remarkable red shift
NHX1
  effect on K+/H+ and Na+/H+ exchange rates of NHX1: inhibition
  effect on K+/H+ transport by NHX1: inhibit

B3: NHX4: vacuolar exchanger; C-terminal residues T437 to C529 in Y2H (protein)
chain: TKPLVNYLLPQDASHNTGNRGKRTEPGSPKEDATLPLLSFDESASTNFNRAKDSISLLMEQPVYTIHRYWRKFDDTYMRPIFGGPRRENQPEC
modifications: left off: Gal4 DNA-binding domain (vector pGBKT7), end not stated, kept
CML18 [1]
  interaction with CML18 (Y2H): strongly

B4: W502A: NHX1 mutant in the CBD (protein, UniProt Q68KI4 1-538, looked up, variant W502A)
Sodium/hydrogen exchanger 1: MLDSLVSKLPSLSTSDHASVVALNLFVALLCACIVLGHLLEENRWMNESITALLIGLGTGVTILLISKGKSSHLLVFSEDLFFIYLLPPIIFNAGFQVKKKQFFRNFVTIMLFGAVGTIISCTIISLGVTQFFKKLDIGTFDLGDYLAIGAIFAATDSVCTLQVLNQDETPLLYSLVFGEGVVNDATSVVVFNAIQSFDLTHLNHEAAFHLLGNFLYLFLLSTLLGAATGLISAYVIKKLYFGRHSTDREVALMMLMAYLSYMLAELFDLSGILTVFFCGIVMSHYTWHNVTESSRITTKHTFATLSFLAETFIFLYVGMDALDIDKWRSVSDTPGTSIAVSSILMGLVMVGRAAFVFPLSFLSNLAKKNQSEKINFNMQVVIWWSGLMRGAVSMALAYNKFTRAGHTDVRGNAIMITSTITVCLFSTVVFGMLTKPLISYLLPHQNATTSMLSDDNTPKSIHIPLLDQDSFIEPSGNHNVPRPDSIRGFLTRPTRTVHYYARQFDDSFMRPVFGGRGFVPFVPGSPTERNPPDLSKA
CML18 [1]
  interaction with CML18 (Y2H): essential for the interaction
AXT3K strain
  HygB resistance / protein activity in AXT3K: inactive

B5: D506A: NHX1 mutant in the CBD (protein, UniProt Q68KI4 1-538, looked up, variant D506A)
Sodium/hydrogen exchanger 1: B4 Sodium/hydrogen exchanger 1 with A502W, D506A
CML18 [1]
  interaction with CML18 (Y2H): essential for the interaction
AXT3K strain
  HygB resistance / protein activity in AXT3K: inactive

B6: H285L (protein, UniProt Q68KI4 1-538, looked up, variant H285L)
Sodium/hydrogen exchanger 1: B4 Sodium/hydrogen exchanger 1 with H285L, A502W
AXT3K strain
  HygB resistance / protein activity in AXT3K: inactive

B7: Y286A (protein, UniProt Q68KI4 1-538, looked up, variant Y286A)
Sodium/hydrogen exchanger 1: B4 Sodium/hydrogen exchanger 1 with Y286A, A502W
AXT3K strain
  HygB resistance / protein activity in AXT3K: inactive

B8: H479L: NHX1 mutant outside the CBD, control (protein, UniProt Q68KI4 1-538, looked up, variant H479L)
Sodium/hydrogen exchanger 1: B4 Sodium/hydrogen exchanger 1 with H479L, A502W
Yeast vacuoles
  vacuolar pH (pHvac): no substantial differences
AXT3K strain
  HygB resistance / protein activity in AXT3K: supported grow

B9: H499L: NHX1 mutant within the CBD (protein, UniProt Q68KI4 1-538, looked up, variant H499L)
Sodium/hydrogen exchanger 1: B4 Sodium/hydrogen exchanger 1 with H499L, A502W
Yeast vacuoles
  vacuolar pH (pHvac): no substantial differences
CML18 [1]
  interaction with CML18 (Y2H): not as strong as with the WT NHX1
CML18 [1]; YNB-His
  growth of cells coexpressing CML18 (Y2H): able to grow
CML18 [1]; YNB-His-Ade
  growth of cells coexpressing CML18 (Y2H): not in the more stringent media YNB-His-Ade
AXT3K strain
  HygB resistance / protein activity in AXT3K: supported grow

B10: H479L-H499L (protein, UniProt Q68KI4 1-538, looked up, variant H479L H499L)
Sodium/hydrogen exchanger 1: B4 Sodium/hydrogen exchanger 1 with H479L, H499L, A502W
Yeast vacuoles
  vacuolar pH (pHvac): no substantial differences
AXT3K strain
  HygB resistance / protein activity in AXT3K: supported grow

B11: CML18-D161N (protein, UniProt Q9M8U1 1-165, looked up, variant D161N)
Probable calcium-binding …: T1 sequence (Q9M8U1 1-165) with D161N
[5]; fig. S6
  far-UV CD spectrum compared with WT at pH 6.3: nearly identical to that of the WT protein at pH 6.3
Tryptophan; pH 6.3 and 8.3
  350-nm/330-nm emission ratio, pH dependence: remained constant regardless of pH
